Measured values reported in ChEMBL document CHEMBL1926607 (J Med Chem, 2011).

Assays:
Rattus norvegicus [1] = experiment: Neuroprotective activity in permanent middle cerebral artery occlusion-induced ischemic in Sprague-Dawley rat assessed as decrease in cortical infract volume at 40 ug/kg/h, iv administered 1 hr before ischemia and 1 hr after ischemia measured after 24 hrs (reference value: 399 +/- 38 mm3); type: functional
[2] = Neuroprotective activity in Wistar rat hippocampi primary neuronal cells assessed as protection against oxygen-glucose deprivation induced cell death at 0.1 uM after 18 hrs by MTT assay; type: functional, Hippocampus, Primary neuron
Rattus norvegicus [3] = experiment: Neuroprotective activity in permanent middle cerebral artery occlusion-induced ischemic in Sprague-Dawley rat assessed as decrease in sub-cortical infract volume at 40 ug/kg/h, iv administered 1 hr before ischemia and 1 hr after ischemia measured after 24 hrs (reference value: 147 +/- 23 mm3); type: functional
[4] = Neuroprotective activity in Wistar rat hippocampi primary neuronal cells assessed as protection against serum-deprivation induced cell death at 0.1 uM after 24 hrs by MTT assay; type: functional, Hippocampus, Primary neuron
How it was run: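 Mixed neuron-glia cultures from E18 Wistar rat hippocampi (Neurobasal plus 10% FCS), used at 11 days in vitro. Medium replaced by saline to withdraw serum; cells held 24 h with compound. Cell survival measured by MTT reduction, expressed as % protection.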

Rattus norvegicus [5] = experiment: Neuroprotective activity against permanent middle cerebral artery occlusion-induced focal ischemia in Sprague-Dawley rat assessed as decrease in total cerebral infract volume at 40 ug/kg/h, iv administered 1 hr before ischemia and 1 hr after ischemia measured after 24 hrs (reference value: 546 +/- 51 mm3); type: functional
Mus musculus = experiment: Antihypothermic activity in ip dosed Swiss mouse assessed as inhibition of 8-OH-DPAT-induced hypothermia administered 30 mins before 8-OH-DPAT challenge measured after 15 to 60 mins; type: functional; settings: read-out: MED
How it was run: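 Male Swiss mice (23–28 g) were housed five per cage. Rectal temperature (probe at 2 cm) was read at 15, 30 and 60 min after injection. The response was the maximum fall from basal temperature, analysed by ANOVA with Student–Newman–Keuls test.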

[6] = target: T1, 5-hydroxytryptamine receptor 1A (Homo sapiens, UniProt P08908); experiment: Agonist activity at human 5HT1A receptor expressed in human HeLa cells assessed as inhibition of forskolin-stimulated cAMP production […] measured after 2 hrs by RIA; type: functional, cell-based
T1 sequence (P08908 whole entry): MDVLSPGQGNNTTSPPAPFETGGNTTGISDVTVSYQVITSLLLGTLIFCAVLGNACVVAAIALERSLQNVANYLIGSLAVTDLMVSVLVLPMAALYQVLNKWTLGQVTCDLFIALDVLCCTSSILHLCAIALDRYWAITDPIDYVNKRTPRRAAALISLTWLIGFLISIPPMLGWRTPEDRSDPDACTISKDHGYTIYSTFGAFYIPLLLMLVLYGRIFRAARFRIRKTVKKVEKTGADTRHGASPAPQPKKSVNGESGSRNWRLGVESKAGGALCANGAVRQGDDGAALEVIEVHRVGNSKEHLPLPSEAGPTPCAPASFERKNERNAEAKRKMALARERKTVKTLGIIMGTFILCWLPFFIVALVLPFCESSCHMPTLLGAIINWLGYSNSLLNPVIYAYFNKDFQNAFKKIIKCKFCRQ
How it was run: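 HeLa cells stably expressing the h5-HT1AR, grown in DMEM with 2 mM glutamine, 1 mM pyruvate and 10% heat-inactivated FCS, and used after 2–3 days at about 7.5 × 10^4 cells/well. After a PBS wash, cells were incubated 10 min in PBS with 0.5 mM isobutylmethylxanthine and 10 μM forskolin, with or without compound. The reaction was stopped with ice-cold ethanol, extracted 2 h and lyophilized; cAMP was measured by RIA.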

[7] = Neuroprotective activity in Wistar rat hippocampi primary neuronal cells assessed as protection against glutamate-induced cell death at 0.1 uM treated 30 min before glutamate challenge measured after 22 hrs by MTT assay; type: functional, Hippocampus, Primary neuron
How it was run: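 E18 fetal Wistar rat hippocampal neurons in neuron-enriched culture (Neurobasal, 2% B27, poly-L-lysine), used at 11 days in vitro. Compound added 30 min before 1 mM glutamate, exposure 22 h. Survival by MTT (mitochondrial dehydrogenase) read-out, reported as % protection.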

[8] = target: T2, 5-hydroxytryptamine receptor 1A (Homo sapiens) (UniProt P08908); experiment: Agonist activity at human 5HT1A receptor expressed in human HeLa cells assessed as inhibition of forskolin-stimulated cAMP production pretreated 20 mins before forskolin challenge measured after 2 hrs by RIA relative to control; type: functional, cell-based
T2 sequence (whole entry): T1 sequence (P08908 whole entry)

Row | Structure (SMILES) | Activity (Rattus norvegicus [1]) [mm3] | Activity [2] [%] | Activity (Rattus norvegicus [3]) [mm3] | Activity [4] [%] | Activity (Rattus norvegicus [5]) [mm3] | minimal effective dose (Mus musculus) [mg/kg] | EC50 [6] [nM] | Activity [7] [%] | Emax [8] [%]
1 | O=C1c2ccccc2S(=O)(=O)N1CCCCNC[C@H]1CCc2ccccc2O1 [REPINOTAN] | 271 | 78 | 106 | 31 | 377 | – | – | – | –
2 | O=C1c2ccccc2S(=O)(=O)N1CCCCNCC1CCc2ccccc2O1 (racemic) | – | – | – | 26 | – | 0.15 | 1.5 | 16 | 94.8
